Screening data deposited in PubChem by several laboratories.
An excerpt weighted towards active compounds, which were near 2.3% of everything screened.
PAX8 reporter: lowers PAX8-driven luciferase in RMG-I cells | RMG-I TPO-luciferase reporter, SteadyGlo, 24 h | inhibition, % at 12.6 µM | 360,000 tested, 1.2% active | AID 652154;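 active means mean replicate inhibition at least 60% with every replicate also reaching 60%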;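 further: luciferase light reporting Pax8 driven TPO promoter activity; plate controls were median of neutral control wells for no effect and mitoxantrone controls for full effect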
Env fusion inh: blocks HIV Env-driven cell-cell fusion. AID 651610. 360,000 tested, 1.1% active. inhibition, % at 12.3 µM. HeLa-JRFL Env/CEM21 cell fusion, luciferase;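 active means mean replicate inhibition score of at least 50 and every replicate individually at or above 50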;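 further: 0% = plate neutral controls and 100% = maraviroc near 300 nM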
PfHsp90 yeast 2: growth inhibition of yeast expressing Plasmodium Hsp90; S. cerevisiae expressing PfHsp90, BacTiter-Glo ATP, 48 h; yeast lacking PDR1 and PDR3 efflux regulators; inhibition, % at 9.4 µM; 310,000 tested, 0.32% active; AID 504621;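 active means every replicate shows inhibition above about 80%, whatever the replicate mean, limit read from the data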;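 further: 0% = DMSO neutral controls and 100% = 20 µM radicicol positive controls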
Glyco luc inh: blocks N-linked glycosylation in D54 reporter cells. D54 ERlucT glycosylation luciferase reporter, 24 h; percent of 100 nM tunicamycin response. reporter increase, % at 12.5 µM. 360,000 tested, 0.23% active. AID 588692;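 active means mean luciferase reporter signal, scaled so untreated is 0 and the glycosylation-blocking control 100, at or above a set limit in every replicate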;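 further: luciferase carries N-glycosylation sites so blocking glycosylation raises the light; 0% = median of neutral control wells and 100% = median of 100 nM tunicamycin wells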
Arr AP2 block: inhibitors of human beta-arrestin and AP2 interaction; 340,000 tested, 0.31% active; AID 504490; inhibition, % at 10 µM; FITC-arrestin peptide / GST-AP2 beads, flow cytometry; AP2 beta2 appendage carries R879A mutation;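 active means inhibition above a set limit, near 3 SD of compounds lacking own fluorescence, cut at about 54% in these data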;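 further: plate controls were DMSO wells for no effect and 5 µM unlabelled arrestin peptide for full effect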
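Material – GST-tagged AP2 beta2-adaptin appendage (R879A) on 4 µm glutathione beads · Probe or stimulus – fluorescein-tagged arrestin peptide at 50 nM final · Timing – 12 min plus 1 h, RT · Detection – bead flow cytometry, FITC channel · Read-out basis – inhibition as reduced fluorescein signal on beads, percent · Medium – PBS plus Tween 20 (0.05%) and BSA (0.1%)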
Rtt109 Vps75: C. albicans Rtt109 histone acetyltransferase inhibition | Q5AAJ8 | purified Rtt109/Vps75, ThioGlo CoA-SH fluorescence, 4 h | inhibition, % at 34.9 µM | 330,000 tested, 0.16% active;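 active means inhibition of at least 50% in every replicate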
Target sequence (Q5AAJ8 whole entry, looked up): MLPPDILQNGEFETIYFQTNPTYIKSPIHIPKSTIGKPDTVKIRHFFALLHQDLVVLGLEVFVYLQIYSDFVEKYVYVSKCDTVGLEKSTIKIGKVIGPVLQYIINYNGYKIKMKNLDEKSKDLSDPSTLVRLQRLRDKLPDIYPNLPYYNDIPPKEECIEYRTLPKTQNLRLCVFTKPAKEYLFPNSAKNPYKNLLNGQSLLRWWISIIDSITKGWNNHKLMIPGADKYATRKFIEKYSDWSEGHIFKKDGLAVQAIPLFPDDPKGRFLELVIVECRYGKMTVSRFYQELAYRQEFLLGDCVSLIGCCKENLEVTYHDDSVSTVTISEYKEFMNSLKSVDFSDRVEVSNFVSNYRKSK
Arr-AP2 CP1: human beta-arrestin and AP2 interaction inhibition, cherry pick. shares compounds with Arr AP2 block. GST-AP2 beads, FITC arrestin peptide binding, flow cytometry; GST-fused beta2-adaptin appendage, R879A mutant. inhibition, % at 10 µM. 1,300 tested, 2% active. AID 504908;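 active means inhibition above a set limit, roughly 3 SD of non-fluorescent compound noise, cut at about 38% in these data; inactive means inhibition at or below that limit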;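 further: loss of bead fluorescence from 50 nM FITC arrestin peptide bound to appendage; 0% = negative control wells and 100% = excess unlabelled arrestin peptide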
GST GSH counter: counter-screen for beta-arrestin AP2 inhibitors: GST-GSH bead binding. shares compounds with Arr AP2 block. 1,300 tested, 2% active. GST-fluorescein binding to GSH beads, fluorescence. inhibition, % at 10 µM;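 active means inhibition above 50%, about 3 SD of the inhibition seen with non-fluorescent compounds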;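 further: fluorescein maleimide labelled GST captured on 4 micron glutathione beads; higher means more loss of bead fluorescence from quenching or blocked binding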
Numbers without * were called inactive; i = inactive; . = no result given; [ ] = another dose, or the depositor's remark.

SMILES	PAX8 reporter	Env fusion inh	PfHsp90 yeast 2	Glyco luc inh	Arr AP2 block	Rtt109 Vps75	Arr-AP2 CP1	GST GSH counter
COc1ccc(/C=C/C(=O)c2ccccc2)cc1COc1ccccc1F	.	-3	-4	24	56*	3	17	-7
Cc1c(N(C(=O)c2cnccn2)C2(C(=O)NC3CCCC3)CCCCC2)c(=O)n(-c2ccccc2)n1C	1	5	23	0	56*	24	2	-9
COc1ccc2c(C)c(Cl)c(=O)oc2c1	.	.	-8	-1	-7	-10	.	.
O=C(Nc1ccc(Cl)cc1[N+](=O)[O-])c1ccc2c(c1)OCCO2	-96	-331	10	-7	63*	-9	11	19
Cc1ccccc1CN1CCN(C(=O)c2ccc(S(=O)(=O)NCc3ccco3)cc2)CC1	48	-7	-22	7	9	1	2	-1
COc1ccccc1CN1[C@@H]2CN(C(=O)C3CC3)c3ccccc3[C@@H]2[C@@H]1CO	33	.	.	.	.	.	.	.
COc1ccc(CN(C(=O)/C=C/C(=O)c2ccc(OC)cc2O)C(C(=O)NC2CCCCC2)c2ccncc2)cc1 (stereo not drawn)	-9	.	-9	-1	11	7	.	.
CN(C)C(=O)c1cccc(-c2ccc3c(c2)[C@@H]2[C@@H](CCN2C(=O)C2CCCCC2)[C@@H](CO)N3)c1	15	.	.	.	.	.	.	.
Cc1ccccc1-c1cnc2c(c1)C(=O)N([C@H](C)CO)C[C@@H](C)[C@H](CN(C)CC1CCOCC1)O2	.	-9[16.7 µM]	.	.	.	.	.	.
COc1ccc(C(=O)NNC(=S)NC(=O)c2cc(-c3ccccc3)nc3ccccc23)cc1	-30	40	-12	1	8	18	.	.
O=C(Nc1ccc(F)cc1)N1CC(=O)N2[C@H](CO)[C@H](c3ccc(C#Cc4ccc(F)cc4)cc3)[C@H]2C1	-15	.	.	.	.	.	.	.
Nc1c(N(C(=O)Nc2ccc(Cl)c(Cl)c2)C2CCCC2)c(=O)[nH]c(=O)n1Cc1ccccc1	.	.	1	0	84*	5	3	-5
Cc1cc(C(=O)COc2ccc3ccc(=O)oc3c2)c(C)n1Cc1cccs1	0	8	10	-4	94*	-2	-9	7
O=C(O)c1ccccc1NS(=O)(=O)c1ccc(NNC(=S)Nc2ccc(OC(F)F)cc2)c([N+](=O)[O-])c1	21	4	-2	1	62*	38	-2	-5
CCn1c(=O)n(CC)c2cc(N3CCCC3)c(NC(=O)c3ccc(C)c([N+](=O)[O-])c3)cc21	-13	-6	-16	6	70*	26	0	-7
CCN(Cc1ccccc1)C(=O)c1cc(S(=O)(=O)N2CCOCC2)ccc1N1CCCC1	-7	-6	.	0	57*	2	-11	-2
CCc1ccccc1NC(=O)Nc1cnccn1	10	51	7	1	45	5	-12	-6
Cc1cccc(COCC(Cc2ccccc2)N2CCN(C(=O)c3cccc(C)c3)CCC2=O)c1 (stereo not drawn)	7	51	1	-2	-8	19	.	.
Cc1ccc(S(=O)(=O)N2C[C@H]3n4c(=O)ccc(=O)n4C[C@H](OC(=O)NCc4ccccc4)[C@@]3(O)C2)cc1	24	11	.	-3	.	.	.	.
O=C1C=CC(=O)c2c(O)c(N3CCN(CCOCCO)CC3)c(Br)c(O)c21	97*	61*	-17	-21	69*	0	52*	20
CCCn1c(=O)c2[nH]cnc2n(-c2ccccc2C)c1=O	-2	1	12	2	-17	-4	.	.
COc1ccc(NC(=O)Nc2cnccn2)c(OC)c1	-18	57*	10	3	-6	-5	11	-5
O=C(C[C@H]1C[C@@H]2c3cc(NC(=O)c4ccc5c(c4)OCO5)ccc3O[C@@H]2[C@@H](CO)O1)NCC1CC1	17	-4[16.7 µM]	.	.	.	.	.	.
Cc1csc(NC(=O)c2ccc(Cn3nc(C)c(Br)c3C)o2)n1	28	8	-4	-1	58*	-7	-15	3
Nc1ccc(Nc2ccccc2)c(Cl)c1	.	.	4	-2	71*	-2	1	8
SMILES	PAX8 reporter	Env fusion inh	PfHsp90 yeast 2	Glyco luc inh	Arr AP2 block	Rtt109 Vps75	Arr-AP2 CP1	GST GSH counter
Oc1ccc2ccccc2c1CN1CCCC1	26	-6	-9	-1	15	11	.	.
C[C@@H]1CN([C@@H](C)CO)C(=O)CCCn2cc(nn2)CO[C@@H]1CN(C)Cc1ccncc1	4	.	.	.	.	.	.	.
COc1cccc(-c2ccc(CC[C@H]3O[C@H]4CC[C@H](CO)O[C@H]4C[C@@H]3NC(=O)c3cnccn3)cc2)c1	-5	.	.	.	.	.	.	.
C[C@@H]1CCCCO[C@@H](CN(C)S(C)(=O)=O)[C@H](C)CN([C@H](C)CO)C(=O)c2cc(NC(=O)Nc3ccc4c(c3)OCO4)ccc2O1	.	-4[16.7 µM]	.	.	.	.	.	.
CC(C)COc1ccc(C(=O)NC(=S)Nc2ccc(CN3CCOCC3)cc2)cc1	0	11	-17	1	103*	-16	13	36
O=C(CN1CCOCC1)N[C@H]1CC[C@H](CCNC(=O)C2CCCC2)O[C@@H]1CO	-11	-4[16.7 µM]	.	.	.	.	.	.
COc1cccc(-c2ccc([C@H]3[C@H](CO)N4C(=O)CN(C(=O)C5CC5)C[C@@H]34)cc2)c1	0	.	.	.	.	.	.	.
COCCNC(=O)C[C@@H]1C[C@H]2c3cc(NC(=O)c4ccc5c(c4)OCO5)ccc3O[C@H]2[C@H](CO)O1	-26	6[16.7 µM]	.	.	.	.	.	.
Cn1nc(C(=O)NC2CCCC2)c2ccccc2c1=O	-10	-4	-1	2	69*	-2	4	0
CN1C(=O)c2cc(NC(=O)Nc3ccccc3)ccc2OC[C@@H]2O[C@H](CC(=O)O)CC[C@@H]21	4	4[16.7 µM]	.	.	.	.	.	.
C=C(C)Cn1c(SCC#N)nc2ccccc2c1=O	.	.	-13	0	-3	3	.	.
CCN1CCN(S(=O)(=O)c2ccc(Cl)c(C(=O)Nc3ccccc3N3CCCCC3)c2)CC1	20	7	20	-7	16	-3	.	.
C[C@H]1CN([C@@H](C)CO)C(=O)c2cc(-c3ccncc3)cnc2O[C@H]1CN(C)S(=O)(=O)c1ccc(F)cc1	-1	.	.	.	.	.	.	.
Cc1ccccc1C(=O)Nc1c(C(=O)N(CCN(C)C)Cc2ccco2)oc2ccccc12	4	17	16	-1	58*	-2	-6	2
C[C@@H]1CN([C@@H](C)CO)C(=O)c2cc(NC(=O)CCCN(C)C)ccc2O[C@H]1CN(C)S(=O)(=O)c1ccccc1	-8	6[16.7 µM]	.	.	.	.	.	.
Cc1noc(C)c1NC(=O)Nc1cccc2c1O[C@@H](CN(C)C(=O)Nc1ccccc1)[C@@H](C)CN([C@@H](C)CO)C2=O	-8	-5[16.7 µM]	.	.	.	.	.	.
